The values below come from ChEMBL document CHEMBL4011617, “Ugi Reaction-Derived α-Acyl Aminocarboxamides Bind to Phosphatidylinositol 3-Kinase-Related Kinases, Inhibit HSF1-Dependent Heat Shock Response, and Induce Apoptosis in Multiple Myeloma Cells” (J Med Chem, 2017).

The source made the active and inactive calls. No cut-off for these calls is given here.

In assay [1] the test system is INA-6. Nature of the assay: Effect on NVP-AUY922-induced HSF-1 mRNA expression in human INA-6 cells at 25 uM preincubated for 4 hrs followed by NVP-AUY922 addition measured after 4 hrs by RT-PCR method. It is filed as functional, cell-based. In short, it runs like this: (§1)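 INA-6 cells exposed to compound for 4 h, then co-treated with 10 nM NVP-AUY922 for another 4 h. Total RNA isolated; HSP27, HSP72 and HSF1 transcripts measured by real-time PCR and normalized to α-tubulin. Means and standard deviations from three independent experiments.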

The subject of assay [2] is INA-6. Put plainly: Inhibition of heat shock response in human INA-6 cells assessed as reduction in HSF-1 mediated upregulation of the heat shock protein HSP72 at 25 uM preincubated for 4 hrs followed by HSP90 inhibitor and HSR inducer NVP-AUY922 addition measured after 4 hrs by Western blot method. It is filed as functional, cell-based. In short, it runs like this: (§2)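 INA-6 myeloma cells pretreated with test compound for 4 h, then co-treated with the HSP90 inhibitor/HSR inducer NVP-AUY922 for a further 4 h. Cells harvested; HSP72, HSP27, HSF1 or phospho-HSF1 probed by Western blot with β-actin as loading control. DMSO-only cells were the negative control; NVP-AUY922-only cells were the positive control.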
A general note: Immunoblotting shows a protein as a band on a membrane.

Assay [3] concerns INA-6. Put plainly: Induction of apoptosis in human INA-6 cells at 6.3 to 8.6 uM after 72 hrs by annexin V-FITC/propidium iodide staining-based flow cytometry method. It is filed as functional, cell-based. The essentials: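 INA-6 cells incubated three days with DMSO or increasing compound concentrations. Viability read by annexin V-FITC/propidium iodide staining and flow cytometry. Double-negative (viable) fractions used to fit dose-response curves from three independent experiments; mean ± SD reported.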
(Flow cytometry measures light scatter and fluorescence of single cells or particles in a stream.)

The subject of assay [4] is INA-6. Nature of the assay: Inhibition of heat shock response in human INA-6 cells assessed as reduction in HSF-1 mediated upregulation of the heat shock protein HSP72 at 25 uM preincubated for 4 hrs followed by HSP90 inhibitor and HSR inducer NVP-AUY922 addition measured after 4 hrs by ELISA. It is filed as functional, cell-based. In short, it runs like this:
(§3)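 HSP72 quantified by ELISA in the same protein lysates used for Western blots. INA-6 cells received compound for 4 h, then NVP-AUY922 co-treatment for 4 h more to stimulate HSF1. DMSO-only and NVP-AUY922-only cells served as negative and positive controls.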
On the technique in general: In an ELISA, binding on a coated surface is turned into a signal by an enzyme label.

The subject of assay [5] is INA-6. Put plainly: Downregulation of NVP-AUY922-induced HSF-1 protein expression in human INA-6 cells at 25 uM preincubated for 4 hrs followed by NVP-AUY922 addition measured after 4 hrs by Western blot method. It is filed as functional, cell-based. In short, it runs like this: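 INA-6 cells were pre-treated with compound for 4 h, then co-treated with the HSP90 inhibitor NVP-AUY922 for an additional 4 h. Cells were harvested and blotted for HSP72, HSP27, HSF1 or phospho-HSF1, with β-actin as the loading control. DMSO-only cells served as the negative control and NVP-AUY922-only cells as the positive control.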

Assay [6] has as its system INA-6. Put plainly: Inhibition of heat shock response in human INA-6 cells assessed as reduction in HSF-1 mediated upregulation of the heat shock protein HSP27 at 25 uM preincubated for 4 hrs followed by HSP90 inhibitor and HSR inducer NVP-AUY922 addition measured after 4 hrs.
The subject of assay [7] is INA-6. Put plainly: Inhibition of heat shock response in human INA-6 cells assessed as reduction in HSF-1 mediated upregulation of the heat shock protein HSP27 at 25 uM preincubated for 4 hrs followed by HSP90 inhibitor and HSR inducer NVP-AUY922 addition measured after 4 hrs by Western blot method. It is filed as functional, cell-based. In short, it runs like this:
as §2

Assay [8] addresses T1, Heat shock factor protein 1 (Homo sapiens) (UniProt Q00613).
T1 sequence (whole entry): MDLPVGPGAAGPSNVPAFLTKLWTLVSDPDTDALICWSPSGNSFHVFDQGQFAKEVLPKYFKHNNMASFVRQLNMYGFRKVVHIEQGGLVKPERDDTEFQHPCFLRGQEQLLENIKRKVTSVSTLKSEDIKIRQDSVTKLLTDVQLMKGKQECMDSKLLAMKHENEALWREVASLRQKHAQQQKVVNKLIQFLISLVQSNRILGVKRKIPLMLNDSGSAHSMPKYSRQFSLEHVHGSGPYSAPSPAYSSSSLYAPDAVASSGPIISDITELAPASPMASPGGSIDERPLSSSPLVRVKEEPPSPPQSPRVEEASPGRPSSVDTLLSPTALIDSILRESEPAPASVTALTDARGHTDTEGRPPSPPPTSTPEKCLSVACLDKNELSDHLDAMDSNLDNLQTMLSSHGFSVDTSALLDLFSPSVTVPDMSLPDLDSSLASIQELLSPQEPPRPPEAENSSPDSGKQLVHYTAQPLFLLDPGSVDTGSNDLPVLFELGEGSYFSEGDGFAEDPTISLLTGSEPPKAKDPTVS
Put plainly: Inhibition of NVP-AUY922-induced HSF-1 phosphorylation at S326 residue in human INA-6 cells at 25 uM preincubated for 4 hrs followed by NVP-AUY922 addition measured after 4 hrs by Western blotting method. It is filed as cell-based. In short, it runs like this:
as §2

The subject of assay [9] is INA-6. Put plainly: Induction of apoptosis in human INA-6 cells preincubated for 4 hrs followed by NVP-AUY922 addition measured after 68 hrs by annexin V-FITC/propidium iodide staining-based flow cytometry method. It is filed as functional, cell-based. The essentials:
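INA-6 cells received DMSO or test compound for 72 h. At 4 h, DMSO or 10 nM NVP-AUY922 was added for the remaining 68 h. Viable fraction measured by annexin V-FITC/PI flow cytometry and expressed relative to the matching DMSO controls; means ± SD of three independent experiments.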

The test system of assay [10] is INA-6. Put plainly: Inhibition of heat shock response in human INA-6 cells assessed as reduction in HSF-1 mediated upregulation of the heat shock protein HSP72 at 50 uM preincubated for 4 hrs followed by HSP90 inhibitor and HSR inducer NVP-AUY922 addition measured after 4 hrs by ELISA. It is filed as functional, cell-based. In short, it runs like this: as §3
Assay [11] relates to INA-6. Nature of the assay: Downregulation of NVP-AUY922-induced HSF-1 protein expression in human INA-6 cells at 50 uM preincubated for 4 hrs followed by NVP-AUY922 addition measured after 4 hrs by Western blot method. It is filed as functional, cell-based. In short, it runs like this:
as §2

Assay [12] relates to INA-6. Nature of the assay: Inhibition of heat shock response in human INA-6 cells assessed as reduction in HSF-1 mediated upregulation of the heat shock protein HSP27 at 50 uM preincubated for 4 hrs followed by HSP90 inhibitor and HSR inducer NVP-AUY922 addition measured after 4 hrs by ELISA. It is filed as functional, cell-based.
Assay [13] has as its target Heat shock factor protein 1 (Homo sapiens) (UniProt Q00613). Nature of the assay: Inhibition of NVP-AUY922-induced HSF-1 phosphorylation at S326 residue in human INA-6 cells at 50 uM preincubated for 4 hrs followed by NVP-AUY922 addition measured after 4 hrs by Western blot method. It is filed as cell-based. The essentials: as §2
The subject of assay [14] is INA-6. Put plainly: Inhibition of heat shock response in human INA-6 cells assessed as reduction in HSF-1 mediated upregulation of the heat shock protein HSP27 at 50 uM preincubated for 4 hrs followed by HSP90 inhibitor and HSR inducer NVP-AUY922 addition measured after 4 hrs by Western blot method. It is filed as functional, cell-based. The essentials:
as §2

Assay [15] has as its system INA-6. Put plainly: Inhibition of heat shock response in human INA-6 cells assessed as reduction in HSF-1 mediated upregulation of the heat shock protein HSP72 at 50 uM preincubated for 4 hrs followed by HSP90 inhibitor and HSR inducer NVP-AUY922 addition measured after 4 hrs by Western blot method. It is filed as functional, cell-based. The essentials: as §2
The subject of assay [16] is INA-6. Put plainly: Effect on NVP-AUY922-induced HSF-1 mRNA expression in human INA-6 cells at 50 uM preincubated for 4 hrs followed by NVP-AUY922 addition measured after 4 hrs by RT-PCR method. It is filed as functional, cell-based. The essentials:
as §1

Regarding `NCCOCCOCCNCCOc1ccc(C(C(=O)NCc2ccccc2)N(C(=O)CCc2ccccc2)C2CC2)cc1` (stereo not given), the outcome with INA-6 [1] was inactive. Also, the inhibition entry (with INA-6 [2]; with INA-6 [4]; in the assay on INA-6 [6]; with INA-6 [7]; in assay [8]) was “Active” throughout. For the same molecule, the outcome with INA-6 [3], in the assay with INA-6 [5] and in the assay with INA-6 [9] was Active.
For the molecule “N-(2-(Benzylamino)-1-(2-bromophenyl)-2-oxoethyl)-N-cyclopropylcinnamamide”, the “HSP72 upregulation inhibition (active/not active)” value with INA-6 [10] is “Active”. The outcome in the assay with INA-6 [11] was Active. The “heat shock response inhibition (active/not active)” value with INA-6 [12] and in the assay on INA-6 [15] was “Active” throughout. For the same molecule, in [13], the inhibition result is “Active”. The “activity call (active/not active) for inhibition of HSP27 upregulation” value in the assay with INA-6 [14] was “Active”.
Regarding `O=C(NCc1ccccc1)C(c1ccc(O)cc1)N(C(=O)CCc1ccccc1)C1CC1` (racemic), the “HSP72 upregulation inhibition (active/not active)” value in the assay on INA-6 [10] is “inactive”. Also, the outcome with INA-6 [16] was inactive. The “heat shock response inhibition (active/not active)” value in the assay with INA-6 [12] and with INA-6 [15] was “inactive” each time. The “activity call (active/not active) for inhibition of HSP27 upregulation” value in the assay with INA-6 [14] was “inactive”.
